High-throughput results: PubChem BioAssay, Broad Institute
Compounds with a hit are over-represented: about 2.4% of the library has one in this group of screens.
ERAP1 HTS inh: ERAP1 (human) enzyme inhibition; Q9NZ08; recombinant ERAP1, Leu-AMC fluorescence, 60 min; inhibition, % at 10.7 µM; 340,000 tested, 0.15% active; AID 652197;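 active = mean replicate inhibition of at least 30%, or all replicates individually reaching that 30% level; inactive = mean below 30% and not every replicate reaching it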;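 note: 0% = neutral control wells and 100% = L-leucinethiol positive control wells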
S100A4 inh HTS: blocks human S100A4 binding to myosin IIA peptide. P26447. S100A4/TAMRA-MyoIIA peptide fluorescence polarization. inhibition, % at 10.7 µM. 360,000 tested, 0.14% active;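 active = mean inhibition of at least 70% across replicates, with every replicate also reaching that level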
Target sequence (P26447 whole entry, looked up): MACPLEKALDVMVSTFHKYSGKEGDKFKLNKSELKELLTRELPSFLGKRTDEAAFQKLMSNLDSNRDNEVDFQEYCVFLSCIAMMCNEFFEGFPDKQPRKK
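assay system = human S100A4 monomer with TAMRA-labelled myosin IIA peptide | also added = labelled myosin peptide probe, 5 nM | incubation = 5 min between mix addition and reading | control set = DMSO and TFP controls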
ARNT-TACC3 inh: ARNT/TACC3 interaction disruption. AlphaScreen His-ARNT PAS-B/GST-TACC3 binding, luminescence; TACC3 fragment carries E629A point mutation. AID 623870. inhibition, % at 9.99 µM. Q9Y6A5. 390,000 tested, 0.66% active;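 active = mean inhibition of replicates at least 50% and at least half of replicates each reaching 50%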;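 note: 0% = complete ARNT plus TACC3 wells and 100% = ARNT alone without TACC3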
PGC1a acetyl inh: PGC1a acetylation modulation, inhibitor mode | U2OS PGC1a acetylation, AlphaScreen anti-acetyl-lysine; with virally co-expressed GCN5 acetyltransferase | inhibition, % at 15.6 µM | 350,000 tested, 0.17% active | AID 651687;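 active = every replicate shows inhibition of at least 40%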;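 note: 0% = neutral control wells and 100% = positive control wells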
rRNA inh HTS: inhibits bacterial ribosomal RNA function over humanized ribosomes; 350,000 tested, 1.6% active; GFP signal change (wild-type ribosome), % (test concentration not listed); E. coli WT GFP vs humanized-ribosome RFP mutants, fluorescence, 24 h; stronger effect = lower value; DMSO median 0, no signal -100;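 active = significant combined selectivity score with lowered wild-type GFP, culture density cut under 30%, mutant RFP and density less affected; inactive = any of these conditions unmet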
Casp6 inh: inhibitors of human caspase-6 | P55212 | purified caspase-6, Z-VEID-R110 cleavage fluorescence | inhibition, % at 12.5 µM | 350,000 tested, 0.53% active | AID 686996;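 active = mean inhibition across replicates at least about 35%, with every replicate also reaching that limit, limit read from the data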;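 note: 0% = median of neutral control wells and 100% = no fluorescence left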
Target sequence (P55212 24-179 limits assumed): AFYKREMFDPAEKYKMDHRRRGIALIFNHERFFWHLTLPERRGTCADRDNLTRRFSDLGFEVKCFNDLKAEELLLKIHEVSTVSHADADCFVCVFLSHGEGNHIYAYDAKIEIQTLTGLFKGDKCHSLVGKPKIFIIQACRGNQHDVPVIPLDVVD
Target sequence (P55212 194-293 limits assumed): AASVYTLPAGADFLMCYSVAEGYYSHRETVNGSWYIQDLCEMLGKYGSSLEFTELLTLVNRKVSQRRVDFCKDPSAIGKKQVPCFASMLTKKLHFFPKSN
Active calls of the source: *; / = no result given.

SMILES	ERAP1 HTS inh	S100A4 inh HTS	ARNT-TACC3 inh	PGC1a acetyl inh	rRNA inh HTS	Casp6 inh
COc1cc(/C=C2\SC(N3CCCCC3)=NC2=O)cc(OC)c1OC	4.6	1.5	-0.4	/	-28.0*	-2.5
CCC(C)c1ccccc1O (stereo unspecified)	-4.9	-12.7	/	-4.3	-0.5	-7.1
CCOc1ccc(NC(=O)CN2C(=O)COc3ccc(S(=O)(=O)N4CCCC4)cc32)cc1	-3.0	-1.0	0.4	2.1	-22.6*	2.3
O=S(=O)(c1ccccc1F)N1CCC(Oc2ccc(-n3cnnn3)cc2)CC1	1.0	-2.7	1.4	/	-28.2*	-0.9
C[C@@H]1CN([C@H](C)CO)C(=O)c2cc(C#Cc3ccccc3F)cnc2O[C@H]1CN(C)C(=O)C1CCOCC1	-1.8	-4.8	-7.8	-6.1	-0.9	6.2
CC(C)c1ccc(OCC(=O)NNC(=O)c2cnccn2)cc1	-2.3	-4.4	11.9	/	-28.1*	3.1
CCN(CC)CCCNC1=C(Cl)C(=O)c2ccccc2C1=O	4.7	-31.6	14.9*	17.6	-10.2	38.5*
O=C(NC1CCCc2c1cnn2-c1ccc(F)cc1F)c1ccccc1N1CCOCC1 (stereo unspecified)	0.6	-5.4	-0.1	2.5	-29.4*	-2.8
CCOC(=O)N1CCN(C(C(=O)NC2CCCC2)C(C)C)CC1 (stereo unspecified)	-3.3	-0.4	/	/	8.3	38.3*
Cc1noc(C)c1S(=O)(=O)Nc1ccc2c(c1)CC(=O)N([C@H](C)CO)C[C@H](C)[C@@H](CN(C)Cc1ccc(C(=O)O)cc1)O2	-0.3	53.1	/	2.1	2.0	1.2
CN1C(=O)/C(=C/c2ccc(-c3ccccc3[N+](=O)[O-])o2)SC1=Nc1ccc(Cl)c(C(=O)O)c1	/	/	16.2	5.8	/	/
O=C(Nc1ccccc1C(=O)NCCCn1ccnc1)c1ccccc1	-0.7	-0.1	0.7	-24.4	-7.1	0.0
O=S(=O)(O)c1cc(O)c2c(O)c(N=Nc3cc(Cl)ccc3O)c(S(=O)(=O)O)cc2c1	/	/	69.1*	-1.9	/	/
CNC[C@H]1Oc2cc(C#Cc3ccncc3)ccc2S(=O)(=O)N([C@H](C)CO)C[C@@H]1C	6.5	-19.5	9.8	-0.9	-3.7	5.5
C[C@H]1CN([C@@H](C)CO)C(=O)c2cc(N(C)C)ccc2O[C@@H]1CN(C)C(=O)Nc1ccccc1	/	/	/	/	2.6	/
O=C1NC2c3c(Cl)sc(Cl)c3C(=O)C2O1 (stereo unspecified)	0.5	1.9	5.4	-20.1	-4.8	69.3*
C/C=C/c1ccc(C2[C@@H]3CN(S(=O)(=O)c4ccc(C)cc4)C[C@H]2N3)cc1 (stereo partly specified)	/	/	/	7.2	1.7	/
CCCNC(=O)N1C[C@H](C)[C@H](OC)CN(C)C(=O)c2cc(NS(=O)(=O)CC(F)(F)F)ccc2OC[C@@H]1C	-2.6	-2.3	-5.3	-3.2	1.3	1.5
C[C@@H]1CN([C@H](C)CO)S(=O)(=O)c2ccc(C3=CCCCC3)cc2O[C@@H]1CN(C)Cc1ccccc1	2.9	79.2*	/	8.1	-13.6	2.2
COc1ccc(S(=O)(=O)Nc2ccc3c(c2)C(=O)N([C@H](C)CO)C[C@@H](C)[C@H](CN(C)Cc2ccncc2)OCCCC[C@@H](C)O3)cc1	-0.3	-6.1	-10.8	0.1	-0.7	-3.0
CC1CCN(c2ccc3nnc(CCC(=O)Nc4cccc(F)c4)n3n2)CC1	-0.3	-3.8	-4.8	-14.0	-30.5*	4.9
O=C(Nc1ccccc1F)Nc1cc(S(=O)(=O)N2CCOCC2)ccc1N1CCCC1	1.3	3.8	-1.7	-1.3	-19.1*	0.0
O=C(Nc1cccc(F)c1)N1CC(=O)N2[C@H](CO)[C@H](c3ccc(Br)cc3)[C@@H]2C1	-0.6	5.4	/	5.2	-5.1	-2.7
Cc1c(Cc2ccccc2)c(=O)oc2c(C)c(OC(C)C(=O)NCC3CCC(C(=O)O)CC3)ccc12 (stereo unspecified)	-1.4	-8.0	11.3	-5.2	-21.1*	-4.2
Cc1coc2cc3oc(=O)c(Cc4ccccc4)c(C)c3cc12	0.2	-22.4	-2.3	/	-21.6*	-0.4
SMILES	ERAP1 HTS inh	S100A4 inh HTS	ARNT-TACC3 inh	PGC1a acetyl inh	rRNA inh HTS	Casp6 inh
Nc1nc(NCc2ccccc2)nc(NCc2ccccc2)c1[N+](=O)[O-]	/	/	12.9	3.1	/	/
Cc1csc(NC(=O)CSc2sc3c(O)cc(=O)[nH]c3c2C#N)n1	0.3	0.3	14.3	/	-0.2	79.2*
Cc1ccc(C(=O)Nc2sc3c(c2C(=O)O)CCCC3)o1	3.1	-0.9	-5.1	/	-25.4*	3.4
COc1cc(/C=C/C=C2/CC/C(=C/C=C/c3ccc(O)c(OC)c3)C2=O)ccc1O	4.5	-25.2	-1.0	-3.9	-8.5	52.5*
Cc1ccc(C)c(N2C(=N)S/C(=C\c3ccc(-c4ccccc4C(=O)O)o3)C2=O)c1	2.6	-4.2	1.7	-3.5	-22.4	37.5*
COc1ccc(O)c(/C=N/NC(=S)NCCc2ccccc2)c1	-0.8	0.2	11.7	/	-39.1	8.7
C=CCn1c(SCC(=O)N2CC(C)OC(C)C2)nnc1-c1ccncc1 (stereo unspecified)	49.1*	0.4	/	-3.4	10.9	-3.5
O=C(N/C(=C/c1ccc(Br)cc1)C(=O)N1CCCC1)c1ccccc1F	-6.7	2.1	3.8	12.3	/	2.8
O=C1CC(SCCc2nc3ccccc3[nH]2)C(=O)N1c1ccc(Cl)cc1 (stereo unspecified)	/	/	/	-0.1	/	/
O=C(NC(=S)NC1CCCC1)c1ccccc1	1.8	-1.2	/	/	-26.0*	-1.7
O=Cc1cc(N=Nc2ccc(S(=O)(=O)O)cc2)ccc1O	10.1	14.3	2.4	/	-20.4*	1.6
Oc1c(CN2CCCCC2)cc(COCc2ccccc2)c2cccnc12	/	/	62.5*	8.3	/	/
C[C@H]1CN([C@@H](C)CO)S(=O)(=O)c2ccc(-c3ccncc3)cc2O[C@@H]1CN(C)S(C)(=O)=O	-4.2	-0.1	5.2	12.6	3.1	-3.4
Oc1c(Cl)cc(Cl)c2cccnc12	5.0	-6.5	/	/	-10.0	19.1
N#C[C@H]1[C@@H](c2ccccc2-c2ccccc2)[C@H](CO)N1C(=O)Cc1ccccc1	/	/	/	/	-14.1	/
CCC(=O)N(C)C[C@H]1Oc2ncc(-c3ccccc3C)cc2C(=O)N([C@@H](C)CO)C[C@@H]1C	-0.2	0.1	-11.8	3.5	2.7	-0.8
O=C(Nc1cccc(Cl)c1)N1C[C@@H]2[C@H](c3ccccc31)[C@@H](CO)N2C(=O)c1cccnc1	-4.0	-7.8	-0.7	-6.7	-50.6*	-2.7
CC(=O)c1ccc(NC(=O)CC23CC4CC(C2)CC(n2nnc(C)n2)(C4)C3)cc1	4.7	5.8	4.1	15.3	-17.6	-1.7
CO[C@@H]1CN(C)C(=O)c2ccc(NS(=O)(=O)c3cccc(F)c3)cc2OC[C@H](C)N(Cc2cc(F)ccc2F)C[C@H]1C	-1.6	2.8	17.9	-6.5	-4.6	-1.0
Cn1cnc(CCNC(=O)C[C@H]2CC[C@H]3[C@@H](COC[C@@H](O)CN3C(=O)C3CC3)O2)c1	-1.1	85.3*	0.2	1.4	-0.6	-0.6
